# Screening data (PubChem BioAssay)
# Shown are actives, neighbours in structure and some others; about 2.9% of the full set was active somewhere.
# dFosB act: activators of mouse delta FosB homodimer; 0.99% of 340,000 active; AID 493131; activation, % at 25 µM; purified delta FosB, TAMRA-CDK5 oligo fluorescence polarization; percent of positive-control signal above neutral wells;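 active means mean activation above about 17%, with every replicate also reaching it, limit read from the data, passing the limit was not always enough; inconclusive means only one of the two conditions met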
# Target sequence (P13346 whole entry, looked up): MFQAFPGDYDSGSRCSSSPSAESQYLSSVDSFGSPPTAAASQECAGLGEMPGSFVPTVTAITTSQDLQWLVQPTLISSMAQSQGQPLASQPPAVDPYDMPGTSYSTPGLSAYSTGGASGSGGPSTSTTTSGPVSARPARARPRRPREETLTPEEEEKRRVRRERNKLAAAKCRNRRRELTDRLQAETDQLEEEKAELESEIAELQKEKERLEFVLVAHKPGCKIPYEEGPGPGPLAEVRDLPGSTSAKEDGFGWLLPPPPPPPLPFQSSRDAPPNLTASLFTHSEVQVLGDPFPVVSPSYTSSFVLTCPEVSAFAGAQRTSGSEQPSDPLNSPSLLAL
# HIV Env fusion: blocks HIV Env-driven cell-cell fusion. HeLa-JRFL Env/CEM21 cell fusion, luciferase. inhibition, % at 12.3 µM. 1.1% of 360,000 active;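 active means mean replicate inhibition score of at least 50 and every replicate individually at or above 50; inconclusive means only one of the two criteria met; inactive means mean below 50 and not all replicates reaching 50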;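 further: 0% = plate neutral controls and 100% = maraviroc near 300 nM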
# CDK5 p35 inh: CDK5/p35 (human) kinase inhibition; Recombinant CDK5/p35, ADP-Glo luminescence, 60 min; inhibition, % at 10 µM; 0.01% of 330,000 active; AID 488839;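 active means highest replicate inhibition of at least 50% and at least 75% of replicates reaching 50%; inconclusive means only one of the two criteria met; inactive means both criteria failed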;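 further: plate controls were DMSO neutral control for no effect and GW8510 at 10 µM for full effect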
# INS-1E GSIS act: GLuc luminescence reporter in INS-1E cells, primary screen for activators of glucose-dependent secretion of insulin; activation, % at 16.6 µM; 0.61% of 370,000 active; INS-1E GLuc reporter insulin secretion, 2-3 h;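 active means lowest replicate activation of at least 40%, so every replicate reaches that level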;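 further: 0% = median of neutral control wells and 100% = median of IBMX positive control wells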
# PAX8 reporter: lowers PAX8-driven luciferase in RMG-I cells. RMG-I TPO-luciferase reporter, SteadyGlo, 24 h. inhibition, % at 12.6 µM. 1.2% of 360,000 active. AID 652154;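 active means mean replicate inhibition at least 60% with every replicate also reaching 60%; inconclusive means only one of the two criteria is met; inactive means mean below 60% and not all replicates reaching 60%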;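 further: luciferase light reporting Pax8 driven TPO promoter activity; plate controls were median of neutral control wells for no effect and mitoxantrone controls for full effect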
# Cneo AK release: Cryptococcus neoformans lysis via adenylate kinase release; C. neoformans lysis, adenylate kinase release luminescence, 4 h; normalised: neutral wells 0, clomiphene wells 100; lysis activity, % at 15 µM; 0.2% of 360,000 active; AID 651654;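 active means mean lysis activity across replicates of at least 80%, whatever share of replicates individually reach that level; inactive means mean lysis activity below 80%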
#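 Test system: log-phase Cryptococcus neoformans yeast cells; Quantity: yeast cell density of 5 × 10^6 cells/mL; Buffer or medium: YPD; Doses: single compound concentration per well; Timing: 4 h at 37 °C static, read 1 h later; Measured by: AK luminescence; Read-out basis: lysis from increased AK signal; Control set: Clomiphene as positive control.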
# Active calls of the source: *; u = inconclusive; x = no result shown; [ ] = dose if it differs, or a comment.
SMILES,dFosB act,HIV Env fusion,CDK5 p35 inh,INS-1E GSIS act,PAX8 reporter,Cneo AK release
COc1ccc2c3c([nH]c2c1)[C@H](CO)N(Cc1ccccc1)CC31CCN(C)CC1,x,x,x,2,x,x
COc1ccc(S(=O)(=O)N(C)C[C@H]2OCCCC[C@H](C)Oc3ccc(NC(=O)Nc4c(C)noc4C)cc3C(=O)N([C@@H](C)CO)C[C@H]2C)cc1,x,11[16.7 µM],x,15,-16,-3
O=S(=O)(c1ccc(F)cc1)N1CCC(n2cnc3ccccc32)CC1,-7,-15,0,0,2,-4
C=CCn1c(C)nnc1SCC(=O)NC1CC1,2,62*,2,-5,16,0
COc1ccc(Nc2ncc(C(=O)O)c3ccccc23)cc1,7,-38,-2,x,x,4
CCCc1cn(CC[C@@H]2CC[C@@H](NC(=O)C3CCOCC3)[C@H](CO)O2)nn1,x,13[16.7 µM],x,8,4,9
Cc1cccc(C)c1-n1nnnc1C(c1ccnc2ccccc12)N(Cc1ccccc1)Cc1ccccc1 (stereo not given),x,90*,x,-11,3,x
COc1ccccc1S(=O)(=O)N1CC[C@@H]2[C@@H](CO)N(C)c3ccc(-c4cccc(C#N)c4)cc3[C@@H]21,x,x,x,2,5,-2
S=C(NCc1ccco1)N/N=C/c1ccccc1Cl,0,x,0,22,-30,x
COCC(=O)Nc1ccc2c(c1)OC[C@@H](C)N(C)C[C@H](C)[C@@H](OC)CN(C)C2=O,x,x,x,13,x,6
COc1ccc(NC(=O)Nc2ccc3c(c2)C(=O)N([C@@H](C)CO)C[C@H](C)[C@H](CN(C)Cc2ccncc2)OCCCC[C@H](C)O3)cc1,x,88*[16.7 µM],x,-19,-3,51
COc1ccc(NC(=O)/C=C/c2cc(Br)ccc2OC)cc1,3,x,0,x,x,-1
Nc1ccn([C@@H]2O[C@H](C(=O)NCc3ccc4c(c3)OCO4)[C@@H](O)[C@H]2O)c(=O)n1,x,77*,x,20,-5,1
C[C@@H]1CN([C@H](C)CO)C(=O)c2cc(NS(=O)(=O)c3ccc(F)cc3)ccc2O[C@@H]1CN(C)S(=O)(=O)c1ccccc1,x,-13[16.7 µM],x,-10,-28,-3
COc1cc(OC)c(NC(=O)c2c(-c3ccccc3)noc2C)cc1Cl,-8,-8,0,x,x,-1
CO[C@@H]1CN(C)C(=O)c2ccc(NC(C)=O)cc2OC[C@@H](C)N(C(=O)CC2CC2)C[C@@H]1C,x,-6[16.7 µM],x,9,0,-2
COc1cccc(C#Cc2ccc([C@H]3[C@@H](CO)N(C(=O)C4CCCCC4)[C@H]3C#N)cc2)c1,x,6[16.7 µM],x,-22,78*,-6
CO[C@H]1CN(C)C(=O)c2ccc(NS(=O)(=O)c3cn(C)cn3)cc2OC[C@H](C)NC[C@@H]1C,x,12[16.7 µM],x,-3,x,x
Nc1[nH]nc2nc(N3CCOCC3)nc(-c3ccccc3)c12,0,67*,-7,x,x,-1
CC(=O)Nc1nc(CC(C)C)cc(-c2ccco2)c1C#N,2,-34,0,48*,x,-2
Cc1ccc(C)c(OCC(=O)Nc2nonc2NC(=O)COc2cc(C)ccc2C)c1,14,68*,-4,129*,11,6
C[C@@H]1CN([C@@H](C)CO)S(=O)(=O)c2ccc(C#CC3(O)CCCC3)cc2O[C@H]1CN(C)C(=O)Nc1cccc(F)c1,x,-48[16.7 µM],x,-16,x,-4
c1ccc2c(NCC3CCCO3)nc(N3CCCCC3)nc2c1 (stereo not given),-9,10,3,45*,63*,0
COc1ccc(NC(=O)N(C)C[C@@H]2OCCCC[C@H](C)Oc3ccc(NC(=O)Nc4ccc5c(c4)OCO5)cc3C(=O)N([C@H](C)CO)C[C@@H]2C)cc1,x,-16[16.7 µM],x,7,-17,92*
COC(=O)C(C)N(C(=O)c1cccc2ccccc12)c1c(C)cccc1C (stereo not given),3,78*,1,x,x,x
O=C(NCC1COc2ccccc2O1)c1ccccc1 (stereo not given),-7,-82,1,x,x,8
